Sampled rows, rich in hits. Any-hit rate of the full collection: about 2.2%.
Wee1 degr inh: human Wee1 degradation inhibition, primary screen; AID 1321; P30291; reporter increase, % at 5 µM; HeLa Luc-Wee1K328M stability, luciferase luminescence; 100% = proteasome inhibitor MG132 effect; actives 1.2% (n = 220,000);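 active = activation above the mean of all tested compounds plus 3 SD, set per screening run, cut at about 8.8% in these data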;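 note: cells exposed to compound for 20 h before luminescence read; 0% = DMSO alone and 100% = MG132 at 30 µM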
Target sequence (P30291 whole entry K328M): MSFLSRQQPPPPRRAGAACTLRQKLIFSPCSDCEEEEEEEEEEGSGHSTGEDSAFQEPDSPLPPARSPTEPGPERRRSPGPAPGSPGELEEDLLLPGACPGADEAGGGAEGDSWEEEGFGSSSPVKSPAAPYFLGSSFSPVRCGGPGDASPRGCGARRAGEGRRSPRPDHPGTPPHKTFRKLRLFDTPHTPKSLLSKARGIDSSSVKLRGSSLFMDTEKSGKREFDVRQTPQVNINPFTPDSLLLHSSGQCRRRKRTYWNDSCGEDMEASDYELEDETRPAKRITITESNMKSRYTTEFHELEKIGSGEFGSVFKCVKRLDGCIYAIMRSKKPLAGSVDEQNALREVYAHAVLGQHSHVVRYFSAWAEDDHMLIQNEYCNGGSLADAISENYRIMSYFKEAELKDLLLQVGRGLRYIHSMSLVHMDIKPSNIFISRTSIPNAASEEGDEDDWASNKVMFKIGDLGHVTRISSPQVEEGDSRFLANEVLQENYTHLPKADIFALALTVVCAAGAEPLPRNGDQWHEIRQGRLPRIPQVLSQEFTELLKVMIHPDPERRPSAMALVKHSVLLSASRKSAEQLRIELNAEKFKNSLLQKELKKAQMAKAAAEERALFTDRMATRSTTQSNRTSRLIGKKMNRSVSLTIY
FLuc inh counter: counter-screen for luciferase assay inhibitors: firefly luciferase inhibition; ATPLite firefly luciferase biochemical luminescence, 10 min; inhibition, % at 10 µM; actives 1.5% (n = 200,000);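 active = inhibition above about 50% when tested at 10 µM, limit read from the data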
PPC-1+TRAIL kill: PPC-1 cancer cell killing with TRAIL present | PPC-1 cells + TRAIL, ATPLite viability luminescence | cell killing (% activity), % at 4 µM or 5 µM | actives 0.41% (n = 220,000);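 active = cell killing above 50% in the first pass at 4 µM, then a duplicate retest at 5 µM averaging 50% or more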;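 note: plate controls were cells with TRAIL plus DMSO for no effect and medium-only wells lacking cells for full effect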
FLuc stim CS: firefly luciferase counter-screen for stimulation assays; ATPlite luciferase biochemical, luminescence, 10 min; 0 = ATP-free wells, 1 = DMSO control; AID 1027; 200,000 tested, under 10 active; activation factor at 10 µM;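 active = luciferase activation factor, scaled between plate controls, of at least 2 with compound at 10 µM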
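test system = cell-free luciferase reagent | medium = PBS as buffer for the ATP substrate | dosing = test compounds dosed from 2 mM stocks in 100% DMSO | incubation = 10 min at ambient temperature | detection = luminescence measurement of luciferase light output | benchmarks = low control with PBS replacing ATP, high control enzyme plus ATP without compound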
C8 TRAIL sens: sensitizes caspase-8 expressing cells to TRAIL; AID 624354; inhibition (viability loss, TRAIL sensitization), % at 10 µM; actives 1% (n = 360,000); NB7+C8 cells + TRAIL, ATPlite viability luminescence;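 active = compounds causing at least 50% loss of cell viability in the single-dose screen, relative to plate controls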
PKD1 kinase inh: blocks activity of human protein kinase D1. PKD1 kinase fluorescence polarization assay. actives 0.056% (n = 200,000). Q15139. inhibition, % (no concentration beside the values); in the data active = inhibition above about 50%
The depositor's hits bear a star; . = not tested or not shown; ! = not active in a repeat.

SMILES	Wee1 degr inh	FLuc inh counter	PPC-1+TRAIL kill	FLuc stim CS	C8 TRAIL sens	PKD1 kinase inh
O=C(NC(=S)Nc1ccccn1)c1ccccc1	0	.	42	.	69*	.
C=CCNc1ncnc2c1cnn2-c1cccc(C)c1	8	42	9	0.6	37	-9
C/C(=N\NC(=O)c1ccccn1)c1ccc(Cl)cc1	1	.	27	.	61*	.
O=C1/C(=C\c2ccccc2)CCC/C1=C/c1ccccc1	.	.	.	.	16	.
Cc1cccc(-n2ncc3c(NC4CCCCC4)ncnc32)c1	2	70*	36	0.3	73*	3
CCCc1nc2oc3c(Cl)ncnc3c2c2c1CCCC2	1	.	31	.	14	.
CCOc1ccc(NC(=S)Nc2ccc(OCC)cc2)cc1	3	-4	5	1	1	-5
CN=c1scc(-c2ccccc2Br)n1/N=C/c1ccc[nH]1	0	54*	15	0.5	.	-1
C/C(=C\C(=O)c1ccc(Cl)s1)N(C)C	-2	3	16	1	10	-2
COCc1cc(=O)[nH]c(/N=C(\N)Nc2cccc(C)c2)n1	2	2	20	1	2	-9
CC(C)c1ccc(NC2CCCN(C(=O)CCc3cnn(C)c3)C2)cc1 (configuration not stated)	.	.	.	.	-10	.
N#Cc1ccc(S(=O)(=O)N2CCCCC2c2cc(C(=O)N3CCOCC3)no2)cc1 (configuration not stated)	.	.	.	.	-23	.
O=C(Cn1ccc2cc(S(=O)(=O)N3CCCCC3)ccc21)NCc1ccccc1F	.	.	.	.	8	.
Cn1c(C(=O)NCCC2=CCCCC2)cc2c(=O)n3ccccc3nc21	0	0	19	1	60*	-2
COc1ccc(S(=O)(=O)NCc2ccccn2)cc1NC(=O)c1ccccc1C	.	.	.	.	20	.
Cc1ccc2nc(C3CCCCC3)c(CC(C)(C)C)n2c1	.	.	.	.	-8	.
Cc1c(/C=C/C(=O)c2ccccc2)cnn1C	-1	42	31	0.6	-4	-6
CC(C)CC(NC(=O)OC(C)(C)C)c1cn([C@@H](CCCCNC(=O)OC(C)(C)C)C(=O)N2CCN(C(=O)OC(C)(C)C)CC2)nn1 (some centres not stated)	10*	-2	-1	1	-12	2
CCn1c(C)cc(C(=O)COC(=O)c2cccnc2SC)c1C	.	.	.	.	19	.
CC(C)C(=O)Nc1nnc(Cc2c[nH]c3ccccc23)s1	2	.	-6	.	18	.
COCCNC(=O)c1ccc2ccccc2n1	6	0	-4	1	-5	-6
COc1cccc(C(=O)Nc2nc3ccccc3s2)c1	.	.	.	.	29	.
Cc1cc(Br)c(OCc2ccc(C(=O)N/N=C/c3ccc[nH]3)cc2)c(Br)c1	.	.	.	.	68*	.
CCOC(=O)C1=C(N)OC2=C(C(=O)CC(C)(C)C2)C1c1cc(CSc2nnnn2C)cs1 (configuration not stated)	-3	-4	3	1	-6	-1
Cc1ccc(C)c2[nH]c(=O)c(CN(Cc3nnnn3C3CCCCC3)CC3CCCO3)cc12 (configuration not stated)	9.8*	5	13	0.9	2	-8
SMILES	Wee1 degr inh	FLuc inh counter	PPC-1+TRAIL kill	FLuc stim CS	C8 TRAIL sens	PKD1 kinase inh
COc1ccc2c(c1)CC/C(=C/c1ccco1)C2=O	7	81*	18	0.2	50	3
Cn1cc(-c2nnc(-c3ccccc3)o2)c2ccccc21	10*	59*	47	0.4	40	-12
O=C(CCNS(=O)(=O)c1ccccc1C(F)(F)F)N1CCN(S(=O)(=O)c2cccc(F)c2)CC1	.	.	.	.	6	.
CNc1nnc(-c2ccc(N(C)C)cc2)s1	3	92*	60*	0.1	73*	1
O=C(Nc1ncccc1O)c1ccc(OCC2CCCO2)cc1 (configuration not stated)	.	.	.	.	18	.
O=c1c2c(nc3cc(-c4ccccc4)[nH]n13)CCC2	8	61*	37	0.4	32	-11
Cc1ccc(N=Nc2c(O)c3ccccc3[nH]c2=O)c(S(=O)(=O)N(C)C)c1	-1	.	55*	.	.	.
CC(C)c1ccc(/C=C2\SC(=S)N(CCC(=O)N3CCCCC3CCO)C2=O)cc1 (configuration not stated)	.	.	.	.	60*	.
O=C(COC(=O)CNS(=O)(=O)c1cccc(F)c1)NCCc1ccccc1	.	.	.	.	-25	.
O=C(CCC1CCCN(C(=O)Cn2cnnn2)C1)NCc1ccccc1F (configuration not stated)	2	-9	5	1.1	-16	15
COc1ccc(N2CCN(S(=O)(=O)/C=C/c3ccccc3)CC2)cc1	9.3*	-6	-2	1.1	-4	3
Fc1ccc(Nc2nnc(C(F)(F)F)s2)cc1	-2	.	10	.	-4	.
Clc1ccc(-c2ccc(SCc3ccccn3)nn2)cc1	10*	2	1	1	8	-2
CC1(NC(=S)Nc2ccccc2)CCS(=O)(=O)C1 (configuration not stated)	2	.	24	.	-12	.
COc1ccc(C(CCN(Cc2ccc(OC)c(OC)c2)C(C)=O)c2ccccc2)cc1 (configuration not stated)	5	-5	-9	1.1	5	-6
C#CCN(C[C@@H]1[C@@H](OC(=O)Nc2cccs2)[C@@H](OC(=O)Nc2cccs2)Cn2c(=O)ccc(=O)n21)S(=O)(=O)c1ccc(C)cc1	.	.	.	.	86*	.
COc1ccc(CC(=O)NNS(=O)(=O)c2ccc(F)cc2)cc1OC	8.9*	0	14	1	-4	-2
CCc1ccc(/C=N/Nc2ncnc3nc[nH]c23)cc1	3	.	42	.	60*	.
N=C1C(c2nc3ccccc3[nH]2)=C(O)CN1C1CCCCC1	5	.	14	.	28	.
COc1ccccc1C(=O)NC(=Nc1nc2ccccc2o1)NC(=O)c1ccccc1OC	1	4	3	1	71*!	-12
O=C1/C(=C\c2ccccc2)CN(C(=O)CCN2CCCCC2)C/C1=C/c1ccccc1	.	.	.	.	91*	.
COc1cc(/C=C/c2ccc3cccc([N+](=O)[O-])c3n2)ccc1OCC(=O)O	-2	58*	21	0.4	31	0
COC(=O)[C@]12CCCCC=C1N(Cc1cccc3ccccc13)C(=O)[C@H](CC(=O)N1CCN(C(=O)c3ccco3)CC1)C2	.	.	.	.	24	.
Nc1nnnn1/N=C/C=C/c1ccccc1	0	-3	-4	1	-4	-5
CN1C(=O)[C@H](Cc2ccc([N+](=O)[O-])cc2)NC1=S	.	.	.	.	22	.
O=C(O)c1ccc(NC(=S)NC2CCCCC2)cc1	9.6*	-6	12	1.1	-3	4
Cc1cccc(OCC(=O)Nc2ccc3c(c2)OCCO3)c1	4	54*	17	0.5	23	-13
C#CCOCCOCCOCCNc1nc(N2CCN(C(=O)C([C@@H](C)CC)n3cc(C(N)Cc4ccc(O)cc4)nn3)CC2)nc(N2CCN(C(=O)[C@H](CCC(=O)O)n3cc(C(N)CC(C)C)nn3)CC2)n1 (some centres not stated)	5	-7	-4	1.1	-8	6
C/C(=N/NC(=O)c1cc2ccccc2cc1O)c1ccco1	.	.	.	.	55*	.

Source: PubChem
